Screening data (PubChem)
PDI inh: inhibitors of human PDI, primary screen, biochemical, turbidity, single point, plate reader. inhibition, % at 10 µM. PDI insulin aggregation turbidity, A650, 90 min. Protein disulfide-isomerase (Homo sapiens), P07237. actives 0.052% (n = 350,000). AID 588391, 2011;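 active means mean inhibition across replicates of 30% or more, whatever share of single replicates reach that level; inconclusive means mean inhibition below 30% while every single replicate reaches 30%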
GSIS activator: GLuc luminescence reporter in INS-1E cells, primary screen for activators of glucose-dependent secretion of insulin. activation, % at 16.6 µM. INS-1E GLuc reporter insulin secretion, 2-3 h. actives 0.61% (n = 370,000);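 active means lowest replicate activation of at least 40%, so every replicate reaches that level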
ERp5 inh: inhibitors of ERp5-driven insulin aggregation, primary screen, biochemical, turbidity, absorbance 650 nm, single point | inhibition, % at 9.99 µM | 90 min | actives 0.05% (n = 350,000);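 active means mean replicate inhibition above about 25%, with every replicate also reaching it, limit read from the data, passing the limit was not always enough; inconclusive means only one of those two criteria met; inactive means neither criterion met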
Target sequence (Q15084 whole entry, looked up): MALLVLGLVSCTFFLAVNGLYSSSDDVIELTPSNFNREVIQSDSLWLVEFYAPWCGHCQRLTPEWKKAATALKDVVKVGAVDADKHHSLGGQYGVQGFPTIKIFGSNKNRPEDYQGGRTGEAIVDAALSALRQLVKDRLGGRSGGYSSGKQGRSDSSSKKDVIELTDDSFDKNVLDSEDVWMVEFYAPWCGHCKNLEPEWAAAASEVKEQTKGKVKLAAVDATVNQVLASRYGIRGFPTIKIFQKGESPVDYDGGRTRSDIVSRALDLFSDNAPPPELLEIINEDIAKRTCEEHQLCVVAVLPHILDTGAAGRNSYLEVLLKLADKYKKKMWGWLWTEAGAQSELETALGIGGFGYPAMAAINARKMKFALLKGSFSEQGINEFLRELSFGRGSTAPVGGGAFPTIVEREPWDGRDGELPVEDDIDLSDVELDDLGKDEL
Env fusion inh: inhibitors of HIV-1 Env-driven cell-cell fusion, primary screen, HeLa-JRFL effector, CEM21 target cells, luciferase | actives 1.1% (n = 360,000) | inhibition, % at 12.3 µM;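 active means mean replicate inhibition score of at least 50 and every replicate individually at or above 50; inconclusive means only one of the two criteria met; inactive means mean below 50 and not all replicates reaching 50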
FN deposit inh: inhibitors of fibronectin matrix deposition, primary screen, AH1F cells, Alexa488-fibronectin fluorescence, plate reader; actives 0.086% (n = 350,000); AH1F fibroblasts, overnight; AID 743247, 2014; inhibition, % at 12.6 µM;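 active means mean inhibition across replicates of 30% or more, regardless of how many single replicates reach that level; inconclusive means mean under 30% yet at least half of replicates reach 30%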
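Material: AH1F fibroblast monolayer depositing Alexa488-labelled fibronectin into matrix | Input: 10000 AH1F cells/well | Medium: DMEM plus 2% serum, read in PBS | Reagent: Alexa488-fibronectin, 24 nM final in well | Compound dosing: One dose per compound, pinned | Schedule: 1 h adhesion, overnight exposure | Measured by: Fluorescence at 485 nm excitation, 525 nm emission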
Each line names hits and unclear results; the compound was inactive in the other large screens. Compounds with a hit are over-represented: about 1.4% of the library has one in this group of screens.

CC(=O)n1c(-c2ccccc2)c(CO)c2ccccc21	none
O=C(COc1ccccc1)Nc1ccccc1C(=O)NC1CC1	GSIS activator 44.0
C[C@H]1CN([C@@H](C)CO)C(=O)Cc2cc(NC(=O)Cc3cn(C)c4ccccc34)ccc2O[C@@H]1CN(C)CC1CC1	none (no result: PDI inh, FN deposit inh)
O=S1(=O)N[C@H](Cc2ccccc2)COc2cccc(N3CCCC3)c21	none (no result: PDI inh)
O=C1C[C@H](c2ccccc2)C(=O)N[C@@H](c2ccc(F)cc2)C/C=C\CCN1	none (no result: PDI inh, ERp5 inh, Env fusion inh)
C[C@@H]1CN([C@@H](C)CO)C(=O)c2cccc(NS(=O)(=O)c3cccs3)c2O[C@H]1CN(C)S(=O)(=O)c1cn(C)cn1	none (no result: PDI inh, Env fusion inh, FN deposit inh)
Cc1noc(C)c1CSCC(=O)Nc1nc(-c2ccc(F)c(F)c2)cs1	Env fusion inh 61 (no result: FN deposit inh)
COC(=O)c1ccc(OC)c(CSc2nnc(COc3ccc(Cl)cc3)o2)c1	Env fusion inh 60 (no result: GSIS activator, ERp5 inh)
O=C(NCc1cccc(F)c1)[C@H]1[C@H](CO)[C@H]2Cn3c(ccc(-c4ccncc4)c3=O)[C@@H]1N2CC1CC1	none (no result: PDI inh, Env fusion inh)
Cc1cc(CSc2ccccc2)ccc1NC(=O)c1ccc(CN2CCOCC2)cc1	Env fusion inh 68.3 (no result: ERp5 inh)
CCS(=O)(=O)Nc1ccc2c(c1)C(=O)N(C)[C@@H]1CC[C@@H](CC(=O)N3CCCCC3)O[C@@H]1CO2	none (no result: PDI inh)
COc1cc(/C=C/C(=O)c2ccc([N+](=O)[O-])o2)ccc1O	none
CC(C)NC(=O)N(C)C[C@@H]1Oc2ccc(NS(=O)(=O)c3cn(C)cn3)cc2CC(=O)N([C@@H](C)CO)C[C@H]1C	none (no result: PDI inh, FN deposit inh)
N#CC1=C(N)NC(SCC(=O)Nc2ccccc2)=C(C#N)C12CCCCC2	Env fusion inh 113.1 (no result: GSIS activator, ERp5 inh)
COc1ccc(-c2nc3cccc(C)n3c2NCc2ccco2)cc1OC	GSIS activator 65.3 (no result: ERp5 inh, Env fusion inh, FN deposit inh)
C[C@@H]1CN([C@@H](C)CO)S(=O)(=O)c2ccc(C#CC3CC3)cc2O[C@H]1CN(C)C(=O)c1cccnc1	none (no result: PDI inh)
Cc1ccc(C)c(S(=O)(=O)Nc2ccc(C(=O)N3CCC3)cc2)c1	GSIS activator 43
Cc1ccc(C(=O)Nc2cccc(C(=O)O)c2)cc1	Env fusion inh 116.8 (no result: PDI inh, ERp5 inh, FN deposit inh)
CCNC1CCC(Nc2ccnc3cc(Cl)ccc23)CC1 (stereo not given)	Env fusion inh 74 (no result: GSIS activator)
C[C@@H]1CCCCO[C@@H](CN(C)S(=O)(=O)c2cn(C)cn2)[C@H](C)CN([C@@H](C)CO)C(=O)c2cc(NC(=O)NC3CCCCC3)ccc2O1	none (no result: PDI inh, FN deposit inh)
COc1ccc(Nc2cc(C)nc3ccccc23)cc1	GSIS activator 42 (no result: Env fusion inh, FN deposit inh)
CC(C)(C)c1ccc(-c2noc(CCC(=O)NCC3CCCO3)n2)cc1 (stereo not given)	Env fusion inh 75.0 (no result: ERp5 inh)
COc1ccc(-c2cc(NC=O)c3ncc(-c4ccc(OC)c(OC)c4)n3c2)cc1	GSIS activator 51.6
CCOC(=O)c1cnc2ccc(Cl)cc2c1Nc1ccc(S(=O)(=O)Nc2ncccn2)cc1	GSIS activator 40 (no result: ERp5 inh, Env fusion inh)
O=C(C[C@H]1C[C@@H]2c3cc(NC(=O)NC4CCCCC4)ccc3O[C@@H]2[C@@H](CO)O1)NCc1ccccn1	none (no result: PDI inh, FN deposit inh)
CC1=CC(=O)N(c2ccc(C)cc2)C1c1ccc(Cl)cc1 (stereo not given)	none
O=C(N/N=C/c1ccncc1)c1cc(-c2ccc(Br)s2)[nH]n1	GSIS activator 43.1
NS(=O)(=O)c1ccc(CCNc2nn3c(-c4cccc(OC(F)(F)F)c4)cnc3s2)cc1	GSIS activator 143.4
CN(C)C(=O)c1ccc(-c2ccc3c(c2)[C@H]2[C@H](CCN2C(=O)Cc2ccccn2)[C@@H](CO)N3C)cc1	none (no result: PDI inh, Env fusion inh)
CC(=O)NC[C@@H]1[C@H](c2ccc(C3=CCCC3)cc2)[C@H](CO)N1C(=O)NC(C)C	none (no result: PDI inh, Env fusion inh)
